Type in all cases: functional
For assay [1], the system named is Abutilon theophrasti. Description: Herbicidal activity against Abutilon theophrasti (velvetleaf) at 30 g/hm2 postemergent application after 2 weeks. The method, boiled down:
(§1)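 Seedlings grown 14 days in the greenhouse; plants uniform in size and stage were chosen. Test compound in acetone sprayed post-emergence at a carrier volume equivalent to 187 L/ha. Plants returned to the greenhouse and watered; untreated plants served as control. Each species scored visually two weeks after application on a 0–100 scale (0 no activity, 100 total control).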

Assay [2] concerns Abutilon theophrasti. Description: Herbicidal activity against Abutilon theophrasti (velvetleaf) at 120 g/hm2 postemergent application after 2 weeks. The procedure, abridged:
as §1

Assay [3] deals with Abutilon theophrasti. Description: Herbicidal activity against Abutilon theophrasti (velvetleaf) at 480 g/hm2 postemergent application after 2 weeks. The procedure, abridged: as §1
For assay [4], the system named is Digitaria sanguinalis. Briefly: Herbicidal activity against Digitaria sanguinalis (hairy crabgrass) at 120 g/hm2 postemergent application after 2 weeks. The procedure, abridged: as §1
In assay [5] the test system is Digitaria sanguinalis. Description: Herbicidal activity against Digitaria sanguinalis (hairy crabgrass) at 30 g/hm2 postemergent application after 2 weeks. The procedure, abridged: as §1
In assay [6] the test system is Digitaria sanguinalis. Briefly: Herbicidal activity against Digitaria sanguinalis (hairy crabgrass) at 480 g/hm2 postemergent application after 2 weeks. The method, boiled down: as §1
Assay [7] has as its system Echinochloa crus-galli. Briefly: Herbicidal activity against Echinochloa crus-galli (barnyard grass) at 30 g/hm2 postemergent application after 2 weeks. The procedure, abridged: as §1
In assay [8] the test system is Echinochloa crus-galli. Briefly: Herbicidal activity against Echinochloa crus-galli (barnyard grass) at 120 g/hm2 postemergent application after 2 weeks. The procedure, abridged: as §1
In assay [9] the test system is Echinochloa crus-galli. Briefly: Herbicidal activity against Echinochloa crus-galli (barnyard grass) at 480 g/hm2 postemergent application after 2 weeks. The method, boiled down:
as §1

Assay [10] concerns Abutilon theophrasti. Briefly: Herbicidal activity against Abutilon theophrasti (velvetleaf) at 40 g/hm2 postemergent application after 2 weeks. The method, boiled down: as §1
Assay [11] concerns Abutilon theophrasti. Briefly: Herbicidal activity against Abutilon theophrasti (velvetleaf) at 200 g/hm2 postemergent application after 2 weeks. The procedure, abridged: as §1
The test system of assay [12] is Abutilon theophrasti. Description: Herbicidal activity against Abutilon theophrasti (velvetleaf) at 1000 g/hm2 postemergent application after 2 weeks. The procedure, abridged:
as §1

Assay [13] concerns Digitaria sanguinalis. Description: Herbicidal activity against Digitaria sanguinalis (hairy crabgrass) at 200 g/hm2 postemergent application after 2 weeks. The procedure, abridged: as §1
Assay [14] has as its system Digitaria sanguinalis. Description: Herbicidal activity against Digitaria sanguinalis (hairy crabgrass) at 40 g/hm2 postemergent application after 2 weeks. The method, boiled down: as §1
Assay [15] concerns Digitaria sanguinalis. Briefly: Herbicidal activity against Digitaria sanguinalis (hairy crabgrass) at 1000 g/hm2 postemergent application after 2 weeks. The method, boiled down:
as §1

For assay [16], the system named is Echinochloa crus-galli. Briefly: Herbicidal activity against Echinochloa crus-galli (barnyard grass) at 40 g/hm2 postemergent application after 2 weeks. The procedure, abridged: as §1
Assay [17] has as its system Echinochloa crus-galli. Briefly: Herbicidal activity against Echinochloa crus-galli (barnyard grass) at 200 g/hm2 postemergent application after 2 weeks. The procedure, abridged: as §1
The subject of assay [18] is Echinochloa crus-galli. Description: Herbicidal activity against Echinochloa crus-galli (barnyard grass) at 1000 g/hm2 postemergent application after 2 weeks. The method, boiled down: as §1

In the case of `CCCOC(=O)/C=C/COC(=O)c1cc(Oc2ccc(C(F)(F)F)cc2Cl)ccc1[N+](=O)[O-]`, the Activity is given as 95% in the assay with Abutilon theophrasti [1]; 100% in the assay with Abutilon theophrasti [2]; 100% in the assay with Abutilon theophrasti [3]; 80% in the assay on Digitaria sanguinalis [4]; 70% with Digitaria sanguinalis [5]; 90% in the assay on Digitaria sanguinalis [6]. The Activity in the assay with Echinochloa crus-galli [7] stood at 10%; with Echinochloa crus-galli [8] it was 40%; in the assay with Echinochloa crus-galli [9] it was 70%.
Turning to `CC(C)OC(=O)/C=C/COC(=O)c1cc(Oc2ccc(C(F)(F)F)cc2Cl)ccc1[N+](=O)[O-]`, the Activity was determined as 80% in the assay on Abutilon theophrasti [1]; 95% with Abutilon theophrasti [2]; 100% in the assay with Abutilon theophrasti [3]; 85% in the assay with Digitaria sanguinalis [4]; 80% in the assay with Digitaria sanguinalis [5]; 90% with Digitaria sanguinalis [6]. Besides, the Activity in the assay on Echinochloa crus-galli [7] was determined as 30%; in the assay on Echinochloa crus-galli [8], 60%; in the assay with Echinochloa crus-galli [9] it was 80%.
In the case of `COC(=O)/C=C/COC(=O)c1cc(Oc2ccc(C(F)(F)F)cc2Cl)ccc1[N+](=O)[O-]`, the Activity in the assay on Abutilon theophrasti [1] amounted to 30%; with Abutilon theophrasti [2] it was 95%; with Abutilon theophrasti [3], 100%; in the assay with Digitaria sanguinalis [4] it was 80%; in the assay with Digitaria sanguinalis [5] it was 20%; in the assay with Digitaria sanguinalis [6], 90%. For the same compound, the Activity with Echinochloa crus-galli [7] is recorded as 10%; with Echinochloa crus-galli [8], 60%; in the assay on Echinochloa crus-galli [9] it was 80%.
As for `CCOC(=O)/C(C)=C(\C)OC(=O)c1cc(Oc2ccc(C(F)(F)F)cc2Cl)ccc1Cl`, the Activity in the assay on Abutilon theophrasti [10] was 5%; in the assay on Abutilon theophrasti [11] it was 90%; with Abutilon theophrasti [12], 100%; with Digitaria sanguinalis [13], 25%; with Digitaria sanguinalis [14], 0%; in the assay on Digitaria sanguinalis [15] it was 30%. The Activity in the assay on Echinochloa crus-galli [16] was 0%; in the assay with Echinochloa crus-galli [17], 20%; with Echinochloa crus-galli [18], 25%.

The values above are taken from ChEMBL document CHEMBL3046106, “Synthesis and herbicidal activity of diphenyl ether derivatives containing unsaturated carboxylates” (J Agric Food Chem, 2011).
